# Results from the RNAGym collection of RNA variant scans (doi:10.1126/science.aae0568).
# Fewer inactive variants are shown than the library holds.
# B1: tRNA (parent)
# chain: GUUCCGUUGGCGUAAUGGUAACGCGUCUCCCUCCUAAGGAGAAGACUGCGGGUUCGAGUCCCGUACGGAACG
# Variants of: B1
# Assay: yeast fitness relative to wild type (ratio to wild type); higher = fitter; tRNA-Arg(CCU), competitive growth, 37 C, YPD
# In short: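 The tRNA-Arg(CCU) gene variants were made by chemical synthesis with a 3% per-site mutation rate at 69 sites and inserted at the native genomic locus of Saccharomyces cerevisiae. After pooling, the strains were competed in YPD at 37°C for 24 hours in six parallel replicates. Gene amplicons from the start population and each end population were read by 100-nucleotide paired-end sequencing, and Darwinian fitness relative to wild type was taken from genotype frequency changes. Genotypes needed ≥ 100 starting reads, and estimates < 0.5 were set to 0.5.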
row,Variant,yeast fitness
1,G6C C29U C31U U54G A65U G67A,≤ 0.5
2,G6C A37U A43U,0.525
3,G6C C29U G44A A65G,≤ 0.5
4,G6C C29A A40G G51C,0.657
5,G6A U32G U35G,≤ 0.5
6,G6C C11G C61U,≤ 0.5
7,G6A U19G,0.828
8,G6C C22A C31G A42G A65C,≤ 0.5
9,G6C C34G G38A,≤ 0.5
10,G6A G39A G41A A65G,0.613
11,G6A U13G U35C A57C,≤ 0.5
12,G6C C11G A14U A20G C22U G44A C55A,≤ 0.5
13,G6C A37U U53C A69U,≤ 0.5
14,G6A U32C,0.839
15,G6C A45C G48A G51C,≤ 0.5
16,G6C C22U A65G C66G G68C,≤ 0.5
17,G6A G58C,1.08
18,G6A G58A,0.902
19,G6C C46G U54C,≤ 0.5
20,G6C A37G,0.728
21,G6C A37U,0.677
22,G6A U35A,0.775
23,G6A U8C C31G C60G,≤ 0.5
24,G6A U13A G58C C60U C66G,≤ 0.5

row,Variant,yeast fitness
1,G6C C22A C34A A70C,0.525
2,G6C A14G A20C U54A A57C,≤ 0.5
3,G6C C11U C34G U47G,≤ 0.5
4,G6C C33G C34U C49U U64A,≤ 0.5
5,G6C A40G C61A,≤ 0.5
6,G6C C49U U53A C66U A70U,≤ 0.5
7,G6A G41A G51C,≤ 0.5
8,G6A U13G A36U C46G C62A,≤ 0.5
9,G6C A40U,0.803
10,G6A G39A,0.916
11,G6A U13C C27G A37U C60A,≤ 0.5
12,G6C A20U C22U C24U,≤ 0.5
13,G6A G39A G52C C55G,≤ 0.5
14,G6A G44A A45G G51C C66U A69C,≤ 0.5
15,G6A G44C,0.799
16,G6A G38C U54A A65C,≤ 0.5
17,G6C C11U C34G,≤ 0.5
18,G6C C11U A45U,0.559
19,G6C A21G G48A A57C G67A,≤ 0.5
20,G6C C30A A42C,0.546
21,G6A U13G A40U,0.502
22,G6A U13A U16A C24G C33G C62G,≤ 0.5
23,G6A U13A C30G C61U,0.601
24,G6C C11G C61U A70U,≤ 0.5

row,Variant,yeast fitness
1,G6C C11G C29U G50A C55U,≤ 0.5
2,G6C A15C A21C C34U A37U A57U,≤ 0.5
3,G6C C33G A36U G38C A65G,≤ 0.5
4,G6A U13C C31U U32C G67C,≤ 0.5
5,G6C A14U G18C C49U,≤ 0.5
6,G6C A20U A36C A40G A43U A57C,≤ 0.5
7,G6A G44A C60G U64C,≤ 0.5
8,G6A U19G A43U A65G G68A,≤ 0.5
9,G6A G63A,0.883
10,G6C C24U U47C A57U,≤ 0.5
11,G6A U8A C11U,≤ 0.5
12,G6A U13A G17A G23C A45G,0.602
13,G6C C31G C33G U47C G51A,≤ 0.5
14,G6C A20U C30G C61A,≤ 0.5
15,G6C C22A U28A G51U U53G,≤ 0.5
16,G6C C22A C31G,≤ 0.5
17,G6A U8C A42C A45U C61G,≤ 0.5
18,G6C A45C U47C G68C,≤ 0.5
19,G6C C22U C24G C27U C29A C30U C31G C49U C66U G67A,≤ 0.5
20,G6A U8A G23C,≤ 0.5
21,G6C C33G A36C,≤ 0.5
22,G6C C11A C22U U47C C66A,≤ 0.5
23,G6A U16A,0.769
24,G6A U16C,0.974

row,Variant,yeast fitness
1,G6A G41A,0.822
2,G6C C11A C34G,≤ 0.5
3,G6C C11G G48C A57G U59A C60A,≤ 0.5
4,G6C A14C A21C A42G A70G,≤ 0.5
5,G6A U59G,0.912
6,G6A U59A,0.715
7,G6A U59C,0.893
8,G6A U16G A21G,0.544
9,G6A G39C A45G,≤ 0.5
10,G6C C22U C24G C27U C29A C30U C31G,≤ 0.5
11,G6C A37G G68C,0.536
12,G6A U13C C22G C55G,≤ 0.5
13,G6A U8C A70U,0.57
14,G6C A42U G67A,≤ 0.5
15,G6C A45U C60A C61A G63A,≤ 0.5
16,G6C C24A G58C A65C,≤ 0.5
17,G6C C11G A15C G25C C27G C30G G38C,0.61
18,G6C A14C C24U C27G C29A A70G,≤ 0.5
19,G6C C33G A36C C49A,≤ 0.5
20,G6C C22A G41A G44A C46A G52A C66U,≤ 0.5
21,G6A U13C G23A A65C,≤ 0.5
22,G6C A37U C49U G56A A69U,≤ 0.5
23,G6C A20G A45U,0.507
24,G6C A15U A42G A65G,≤ 0.5

row,Variant,yeast fitness
1,G6A G44A C46A,≤ 0.5
2,G6A G44U C66U,0.601
3,G6C C31A G68C,0.502
4,G6A U13G G48A G50A U54A,≤ 0.5
5,G6C C22U,0.706
6,G6A G44A C61G,≤ 0.5
7,G6C A45C G58A,0.587
8,G6C A45C G50A,0.629
9,G6C C29G C66U,0.565
10,G6A G52A,0.677
11,G6C C30U C46A G67C,≤ 0.5
12,G6C C24A C34U C49G G52C C55U C62G,≤ 0.5
13,G6C A14G U16C A42U G52U,≤ 0.5
14,G6A U8C U13G C27U C61G,0.567
15,G6C C46A G63A,0.689
16,G6A U19A A20G G23A,≤ 0.5
17,G6C A70G,0.948
18,G6C A70C,0.938
19,G6A G41A A42C G50C A70G,0.543
20,G6C A14G C27A A42C G52A G56A G63C,≤ 0.5
21,G6C A15C A21C C34U A37U C55A U59C C61A C62U,0.537
22,G6A U8C G18C,≤ 0.5
23,G6C C55G G68A,≤ 0.5
24,G6A G68C,0.754

row,Variant,yeast fitness
1,G6C A14U A36G A42G G52A G58A,≤ 0.5
2,G6C A15G C24U C60A,0.554
3,G6A U26C,0.842
4,G6A U7A A20G C46G,0.538
5,G6A G39C G44C C46U,≤ 0.5
6,G6C C24G C30G,≤ 0.5
7,G6C A15C,0.689
8,G6C C29G G39C,0.931
9,G6C A42G U53C C62U,≤ 0.5
10,G6A U13G U28G,0.511
11,G6C C11G A15C G25C C27G C30G G38C A40G,≤ 0.5
12,G6C A57U C62U,≤ 0.5
13,G6C C27U G56A C61U,≤ 0.5
14,G6C A65G,0.94
15,G6C A42C A65G C66G,0.532
16,G6C A20U,0.812
17,G6C A20U C30G A65G A70U,0.53
18,G6C C46G C62U G63A C66U,≤ 0.5
19,G6C A14G A20C G52A U64A G67A,≤ 0.5
20,G6A G67A,0.872
21,G6A U13A A14G A42U,≤ 0.5
22,G6A U53A,0.663
23,G6A U53C,0.82
24,G6A U26C A69U,0.664

row,Variant,yeast fitness
1,G6C A14G U35G G51A,≤ 0.5
2,G6C A21C C22G,≤ 0.5
3,G6A U47C A57C,≤ 0.5
4,G6C C24G,0.686
5,G6C C24A,0.525
6,G6A U19G U53C,≤ 0.5
7,G6C A15G U54G C55U,≤ 0.5
8,G6C C27G C34A A65C,≤ 0.5
9,G6A G50A G56U G58A,≤ 0.5
10,G6C C29U C34U,0.561
11,G6C C30G A36C G58A,≤ 0.5
12,G6C C31U A36G G52C G68A,≤ 0.5
13,G6A U8A C24U A40U,0.684
14,G6A U8C C62U,0.604
15,G6A U53A G67U G68A,≤ 0.5
16,G6C A57G,0.968
17,G6A U8C G17A G25A C55A,≤ 0.5
18,G6A U16G A37C A57C C60A,≤ 0.5
19,G6A U28A G68A,0.533
20,G6C A43U G50A A70U,≤ 0.5
21,G6C C11G A15C G25C C27G C30G G38C A70C,≤ 0.5
22,G6C C46G,0.823
23,G6C C46A,0.951
